According to ChEMBL document CHEMBL4130466, “Angeloylated Germacranolides from Daucus virgatus and Their Plasmodium Transmission Blocking Activity” (J Nat Prod, 2017):

Legend:
Plasmodium berghei [1] = experiment: Antiplasmodial activity against Plasmodium berghei CTRPp expressing GFP assessed as inhibition of early sporogonic stages development at 50 ug/ml after 24 hrs by fluorescence microscopy
Plasmodium berghei [2] = experiment: Antiplasmodial activity against Plasmodium berghei CTRPp expressing GFP assessed as inhibition of early sporogonic stages development after 24 hrs by fluorescence microscopy
Plasmodium berghei [3] = experiment: Antiplasmodial activity against Plasmodium berghei CTRPp expressing GFP assessed as decrease in capacity of zygote to undergo ookinete maturation after 24 hrs by Zeiss fluorescence microscopy; type: functional, organism-based
Summary of the method: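 Mice were primed with phenylhydrazine 120 mg/kg ip and infected ip with 10^7 P. berghei CTRPp.GFP RBCs. Day-4 blood with >3 exflagellation centres/1000 RBCs went into pH 7.4 RPMI 1640 (100 μM xanthurenic acid, 20% FBS) with compound over a dose range. Incubation was 19 °C, 24 h. GFP zygotes and ookinetes were counted by fluorescence microscopy, with inhibition calculated against 0.1% DMSO. Wells were in triplicate, and experiments were run at least twice.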

HaCaT = experiment: Cytotoxicity against human HaCaT cells; type: cell-based
A-375 = experiment: Cytotoxicity against human A375 cells; type: cell-based

Compound | inhibition at 50 µg/mL (Plasmodium berghei [1]) [%] | further results
C/C=C(/C)C(=O)O[C@H]1/C=C(\C)CC[C@@H]2O[C@@]2(C)C[C@@H]2OC(=O)[C@@](C)(O)[C@@H]12 | 22 to 35 | –
C/C=C(/C)C(=O)O[C@]1(C)C(=O)O[C@H]2C/C(C)=C/CC[C@]3(C)O[C@H]3[C@H](OC(=O)[C@@]3(C)O[C@H]3C)[C@@H]21 | 22 to 35 | –
C=C1C[C@H](OC(=O)/C(C)=C\C)[C@H]2[C@H](/C=C(\C)CC[C@@H]1O)OC(=O)[C@@]2(C)O | 22 to 35 | –
C=C1C[C@@H]2OC(=O)[C@@](C)(O)[C@H]2[C@@H](OC(=O)/C(C)=C\C)[C@@H]2O[C@@]2(C)CC[C@H]1OO | 22 to 35 | –
C/C=C(/C)C(=O)O[C@]1(C)C(=O)O[C@H]2C[C@]3(C)O[C@H]3CC/C(C)=C/[C@H](OC(=O)[C@@]3(C)O[C@H]3C)[C@@H]21 | 22 to 35 | –
C=C[C@@]12COC(=O)C(=C)[C@@H]1[C@@H](O)[C@H](C(=C)C(=O)OC)[C@@H](OC(=O)C(=C)CO)C2 [VERNODALOL] | – | IC50 (Plasmodium berghei [2]): 19 µM
C/C=C(/C)C(=O)O[C@]1(C)C(=O)O[C@H]2C/C(C)=C/CC/C(C)=C/[C@H](OC(=O)[C@@]3(C)O[C@H]3C)[C@@H]21 | 92 | IC50 (Plasmodium berghei [3]): 48.4 µM; IC50 (HaCaT): > 100 µM; IC50 (A-375): > 100 µM; IC50 (Plasmodium berghei [2]): 82.3 µM
C/C=C(/C)C(=O)O[C@@H]1[C@H]2[C@H](C/C(C)=C/CC[C@]3(C)O[C@@H]13)OC(=O)[C@@]2(C)O | 22 to 35 | –
